{"source": "ChEMBL document CHEMBL1148725", "about": "“2,2,2-Trichloro-N-({2-[2-(dimethylamino)ethyl]-1,3-dioxo-2,3-dihydro-1H-benzo[de]isoquinolin- 5-yl}carbamoyl)acetamide (UNBS3157), a novel nonhematotoxic naphthalimide derivative with potent antitumor activity” (J Med Chem, 2007)", "key": {"[1]": {"system": "Mus musculus", "assay": "Hematotoxicity in B6D2F1 mouse assessed as platelet count at 40 mg/kg, po", "assay_type": "organism-based", "parameters": "dose 40 mg/kg, route oral", "details": "in vivo"}, "[2]": {"system": "Mus musculus", "assay": "Hematotoxicity in B6D2F1 mouse assessed as platelet count at 5 mg/kg, iv", "assay_type": "organism-based", "parameters": "dose 5 mg/kg, route intravenous", "details": "in vivo"}, "[3]": {"system": "Mus musculus", "assay": "Hematotoxicity in B6D2F1 mouse assessed as RBC count at 10 mg/kg, po", "assay_type": "organism-based", "parameters": "dose 10 mg/kg, route oral", "details": "in vivo"}, "[4]": {"assay": "Toxicity in ip dosed B6D2F1 mouse", "assay_type": "organism-based", "details": "in vivo", "procedure,_shortened": "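Acute MTD was set by a single i.p. dose to groups of three healthy female B6D2F1 mice, at 2.5, 5, 10, 20, 40, 80 and 160 mg/kg. The MTD is the dose just below the lowest dose that killed at least one mouse.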"}, "[5]": {"system": "L1210", "assay": "Antitumor activity in L1210 cells xenografted B6D2F1 mouse at 120 mg/kg, ip relative to control", "assay_type": "functional", "details": "route intraperitoneal", "procedure,_shortened": "(§1)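 Mice grafted with L1210 leukaemia cells on day 0, then dosed i.p. four times weekly on days 1-4 and 8-11. Five mice per group. Outcome is %T/C, the median survival of treated over control. Kruskal-Wallis test followed by Dunn comparisons against control.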"}, "[6]": {"assay": "Antiproliferative activity against Hs683 cells after 72 hrs by MTT assay", "assay_type": "functional, cell-based, Homo sapiens, Hs 683", "details": "hs 683", "procedure,_shortened": "(§2)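 Cells cultured with each compound for three days; growth then read by the MTT colorimetric assay and reported as IC50 (µM).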"}, "[7]": {"system": "Mus musculus", "assay": "Hematotoxicity in B6D2F1 mouse assessed as WBC count at 20 mg/kg, po", "assay_type": "organism-based", "parameters": "dose 20 mg/kg, route oral", "details": "in vivo"}, "[8]": {"system": "Mus musculus", "assay": "Hematotoxicity in B6D2F1 mouse assessed as WBC count at 10 mg/kg, po", "assay_type": "organism-based", "parameters": "dose 10 mg/kg, route oral", "details": "in vivo"}, "[9]": {"system": "Mus musculus", "assay": "Hematotoxicity in ip dosed B6D2F1 mouse assessed as decrease in platelet count", "assay_type": "organism-based", "details": "in vivo", "procedure,_shortened": "(§3)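 Healthy female B6D2F1 mice, 10 per group, dosed i.p. three times weekly for five weeks at two dose levels set relative to MTD. Vehicle DMSO/saline 5:95 v/v. Killed 3 days after the last dose; blood platelet, RBC and WBC counts taken with a Coulter counter.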"}, "[10]": {"system": "Mus musculus", "assay": "Hematotoxicity in B6D2F1 mouse assessed as WBC count at 40 mg/kg, po", "assay_type": "organism-based", "parameters": "dose 40 mg/kg, route oral", "details": "in vivo"}, "[11]": {"system": "Mus musculus", "assay": "Hematotoxicity in B6D2F1 mouse assessed as RBC count at 10 mg/kg, iv", "assay_type": "organism-based", "parameters": "dose 10 mg/kg", "details": "in vivo"}, "[12]": {"system": "Mus musculus", "assay": "Hematotoxicity in B6D2F1 mouse assessed as WBC count at 10 mg/kg, iv", "assay_type": "organism-based", "parameters": "dose 10 mg/kg, route intravenous", "details": "in vivo"}, "[13]": {"system": "Mus musculus", "assay": "Hematotoxicity in B6D2F1 mouse assessed as platelet count at 10 mg/kg, po", "assay_type": "organism-based", "parameters": "dose 10 mg/kg, route oral", "details": "in vivo"}, "[14]": {"system": "L1210", "assay": "Antitumor activity in L1210 cells xenografted B6D2F1 mouse at 80 mg/kg, ip relative to control", "assay_type": "functional", "details": "route intraperitoneal", "procedure,_shortened": "as §1"}, "[15]": {"system": "HCT-15", "assay": "Antiproliferative activity against HCT15 cells after 72 hrs by MTT assay", "assay_type": "functional, cell-based, Homo sapiens", "details": "hct-15", "procedure,_shortened": "as §2"}, "[16]": {"system": "A549", "assay": "Antiproliferative activity against A549 cells after 72 hrs by MTT assay", "assay_type": "functional, cell-based, Homo sapiens", "details": "a549", "procedure,_shortened": "as §2"}, "[17]": {"system": "L1210", "assay": "Antitumor activity in L1210 cells xenografted B6D2F1 mouse at 40 mg/kg, ip relative to control", "assay_type": "functional", "details": "route intraperitoneal", "procedure,_shortened": "as §1"}, "[18]": {"assay": "Antiproliferative activity against U373MG cells after 72 hrs by MTT assay", "assay_type": "functional, cell-based, Homo sapiens, U-373MG ATCC", "details": "u-373mg atcc", "procedure,_shortened": "as §2"}, "[19]": {"system": "Mus musculus", "assay": "Hematotoxicity in B6D2F1 mouse assessed as RBC count at 20 mg/kg, po", "assay_type": "organism-based", "parameters": "dose 20 mg/kg, route oral", "details": "in vivo"}, "[20]": {"system": "L1210", "assay": "Antitumor activity in L1210 cells xenografted B6D2F1 mouse at 10 mg/kg, ip relative to control", "assay_type": "functional", "details": "route intraperitoneal", "procedure,_shortened": "as §1"}, "[21]": {"system": "Mus musculus", "assay": "Hematotoxicity in B6D2F1 mouse assessed as RBC count at 5 mg/kg, iv", "assay_type": "organism-based", "parameters": "dose 5 mg/kg, route intravenous", "details": "in vivo"}, "[22]": {"system": "MCF7", "assay": "Antiproliferative activity against MCF7 cells after 72 hrs by MTT assay", "assay_type": "functional, cell-based, Homo sapiens", "details": "mcf7", "procedure,_shortened": "as §2"}, "[23]": {"system": "Mus musculus", "assay": "Toxicity in B6D2F1 mouse at 120 mg/kg, ip", "assay_type": "organism-based", "parameters": "dose 120 mg/kg, route intraperitoneal", "details": "in vivo", "procedure,_shortened": "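Healthy female B6D2F1 mice, 10 per group, dosed i.p. in DMSO/saline (5:95 v/v) three times weekly for five weeks at two levels set relative to MTD; sacrificed 3 days after final dose; platelet, RBC and WBC counted by Coulter counter.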"}, "[24]": {"system": "Mus musculus", "assay": "Hematotoxicity in B6D2F1 mouse assessed as RBC count at 40 mg/kg, po", "assay_type": "organism-based", "parameters": "dose 40 mg/kg, route oral", "details": "in vivo"}, "[25]": {"system": "Mus musculus", "assay": "Hematotoxicity in ip dosed B6D2F1 mouse assessed as decrease in RBC count", "assay_type": "organism-based", "details": "in vivo", "procedure,_shortened": "as §3"}, "[26]": {"system": "L1210", "assay": "Antitumor activity in L1210 cells xenografted B6D2F1 mouse at 20 mg/kg, ip relative to control", "assay_type": "functional", "details": "route intraperitoneal", "procedure,_shortened": "as §1"}, "[27]": {"system": "LoVo", "assay": "Antiproliferative activity against LoVo cells after 72 hrs by MTT assay", "assay_type": "functional, cell-based, Homo sapiens", "details": "lovo", "procedure,_shortened": "as §2"}, "[28]": {"system": "Mus musculus", "assay": "Hematotoxicity in B6D2F1 mouse assessed as WBC count at 5 mg/kg, iv", "assay_type": "organism-based", "parameters": "dose 5 mg/kg, route intravenous", "details": "in vivo"}, "[29]": {"system": "Mus musculus", "assay": "Hematotoxicity in B6D2F1 mouse assessed as platelet count at 10 mg/kg, iv", "assay_type": "organism-based", "parameters": "dose 10 mg/kg, route intravenous", "details": "in vivo"}, "[30]": {"system": "Mus musculus", "assay": "Hematotoxicity in B6D2F1 mouse assessed as platelet count at 20 mg/kg, po", "assay_type": "organism-based", "parameters": "dose 20 mg/kg, route oral", "details": "in vivo"}}}
{"smiles": "CN(C)CCN1C(=O)c2cccc3cc(/N=C\\c4cc(O)ccc4O)cc(c23)C1=O", "values": [{"measurement": "Activity", "setting": "[1]", "result": "1033 10^3 /uL"}, {"measurement": "Activity", "setting": "[2]", "result": "498 10^3 /uL"}, {"measurement": "Activity", "setting": "[3]", "result": "10.22 10^6 /uL"}, {"measurement": "MTD", "setting": "[4]", "result": "> 160", "unit": "mg/kg"}, {"measurement": "Activity", "setting": "[5]", "result": 42, "unit": "%"}, {"measurement": "IC50", "setting": "[6]", "result": "> 10", "unit": "µM"}, {"measurement": "Activity", "setting": "[7]", "result": "2.17 10^3 /uL"}, {"measurement": "Activity", "setting": "[8]", "result": "2.36 10^3 /uL"}, {"measurement": "Activity", "setting": "[9]", "result": "Toxic"}, {"measurement": "Activity", "setting": "[10]", "result": "4.07 10^3 /uL"}, {"measurement": "Activity", "setting": "[11]", "result": "9.54 10^6 /uL"}, {"measurement": "Activity", "setting": "[12]", "result": "3.05 10^3 /uL"}, {"measurement": "Activity", "setting": "[13]", "result": "909 10^3 /uL"}, {"measurement": "Activity", "setting": "[14]", "result": ">300", "unit": "%"}, {"measurement": "IC50", "setting": "[15]", "result": "> 10", "unit": "µM"}, {"measurement": "IC50", "setting": "[16]", "result": 9.1, "unit": "µM"}, {"measurement": "Activity", "setting": "[17]", "result": 232, "unit": "%"}, {"measurement": "IC50", "setting": "[18]", "result": 7.8, "unit": "µM"}, {"measurement": "Activity", "setting": "[19]", "result": "9.92 10^6 /uL"}, {"measurement": "Activity", "setting": "[20]", "result": 151, "unit": "%"}, {"measurement": "Activity", "setting": "[21]", "result": "9.48 10^6 /uL"}, {"measurement": "IC50", "setting": "[22]", "result": "> 10", "unit": "µM"}, {"measurement": "Activity", "setting": "[23]", "result": "Toxic"}, {"measurement": "Activity", "setting": "[24]", "result": "7.87 10^6 /uL"}, {"measurement": "Activity", "setting": "[25]", "result": "Toxic"}, {"measurement": "Activity", "setting": "[26]", "result": 148, "unit": "%"}, {"measurement": "IC50", "setting": "[27]", "result": 8.4, "unit": "µM"}, {"measurement": "Activity", "setting": "[28]", "result": "3.09 10^3 /uL"}, {"measurement": "Activity", "setting": "[29]", "result": "443 10^3 /uL"}, {"measurement": "Activity", "setting": "[30]", "result": "1007 10^3 /uL"}]}
